Screening results: PubChem BioAssay, Broad Institute
Only a selection was taken, and hits are over-represented in it overall.
GASC1 inh = inhibitors of GASC-1 (KDM4C) histone demethylase, primary screen, biochemical, single concentration HTS; Lysine-specific demethylase 4C (Homo sapiens), Q9H3R0; GST-KDM4C 2-372, H3K9me3 peptide, LANCE TR-FRET; inhibition, % at 12.5 µM; 0.15% of 96,000 active;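 active = mean replicate inhibition above about 25%, with at least 55% of replicates also reaching it, limit read from the data, passing the limit was not always enough; inconclusive = only one of those two conditions met; inactive = neither condition met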
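reagent = H3K9me3 peptide substrate, Fe(II), 2-oxoglutarate | system = GST-tagged GASC-1 (JMJD2C) catalytic fragment, aa 2-372 | amount = enzyme final amount 10 nM | read-out = Fall in 671/618 emission ratio as inhibition | medium = HEPES buffer, pH 7.5, plus ascorbate | schedule = 30 min reaction, 60 min detection, RT | measured by = LANCE TR-FRET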
T cruzi growth-1 = T. cruzi intracellular proliferation inhibitors, primary screen, cell-based, beta-gal Tulahuen parasites, NIH3T3 host, luminescence; AID 624255, 2012; inhibition, % at 8.34 µM; 5.9% of 77,000 active; T. cruzi beta-gal in NIH3T3, GalScreen luminescence, 90 h;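 active = mean inhibition above about 93%, with at least 55% of replicates each passing it, limit read from the data, passing the limit was not always enough; inconclusive = only one of those two conditions holds; inactive = neither condition holds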
IDH1 mut inh = inhibitors of IDH1 R132H reductase, primary screen, biochemical, plate reader, single point | Isocitrate dehydrogenase [NADP] cytoplasmic (Homo sapiens), O75874 | diaphorase/resazurin fluorescence, 60 min | inhibition, % at 10 µM | 0.18% of 70,000 active; in the data active = inhibition above about 34%; inconclusive = no clear call, values can overlap the other calls; inactive = below about 11%
Target sequence (O75874 whole entry R132H): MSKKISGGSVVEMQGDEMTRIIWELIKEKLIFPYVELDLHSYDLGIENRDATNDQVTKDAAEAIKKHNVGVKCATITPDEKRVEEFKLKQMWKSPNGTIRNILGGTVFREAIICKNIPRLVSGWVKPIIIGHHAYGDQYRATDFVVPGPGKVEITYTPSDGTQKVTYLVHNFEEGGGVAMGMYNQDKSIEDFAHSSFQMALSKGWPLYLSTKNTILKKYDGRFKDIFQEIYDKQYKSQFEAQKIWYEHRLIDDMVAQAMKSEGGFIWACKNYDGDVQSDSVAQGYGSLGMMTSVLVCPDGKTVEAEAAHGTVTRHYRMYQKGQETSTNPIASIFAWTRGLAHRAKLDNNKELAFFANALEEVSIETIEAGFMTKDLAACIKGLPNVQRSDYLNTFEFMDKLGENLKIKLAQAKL
T cruzi growth-2 = T. cruzi intracellular proliferation inhibitors, confirmation, cell-based, NIH3T3 host, beta-gal parasite, luminescence, cherry-pick; shares compounds with T cruzi growth-1; T. cruzi beta-gal in NIH3T3, GalScreen luminescence, 90 h; inhibition, % at 8.35 µM; 72% of 5,600 active;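 active = mean replicate inhibition above about 95% and at least 55% of replicates individually reaching it, limit read from the data; inconclusive = only one of the two criteria is met; inactive = neither criterion is met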
T cruzi growth-3 = inhibitors of intracellular T. cruzi replication, confirmation, NIH3T3 host cells, beta-gal parasites, cherry-pick, set 2; shares compounds with T cruzi growth-1; T. cruzi beta-gal in NIH3T3, GalScreen luminescence, 90 h; inhibition, % at 2.09 µM; 21% of 5,600 active; AID 651740, 2012;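 active = mean inhibition above about 95%, with at least 55% of replicates also reaching it, limit read from the data; inconclusive = meets just one of the two conditions; inactive = meets neither condition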
3T3 cytotox = cytotoxicity in mouse NIH/3T3 fibroblasts, confirmation, cytotoxicity control for T. cruzi proliferation inhibitor project, cell-based, cherry-pick, single point | shares compounds with T cruzi growth-1 | NIH/3T3 viability, CellTiter-Glo ATP luminescence, 90 h | 14% of 5,600 active | cytotoxicity (signal decrease), % at 8.35 µM;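 active = mean signal decrease across replicates above about 35% based on untreated-well scatter, with enough replicates individually passing, limit read from the data; inconclusive = no rule stated though some were filed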
NIH3T3 tox 2 = NIH/3T3 fibroblast cytotoxicity, confirmation, cytotoxicity control, cell-based, cherry-pick, single point, set 2; NIH/3T3 viability, CellTiter-Glo ATP luminescence, 90 h; inhibition, % at 24.9 µM; shares compounds with T cruzi growth-1; 56% of 5,600 active;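 active = mean loss of cell viability signal at or above a set limit, and enough replicates individually reaching it; inconclusive = meets only the mean limit or only the replicate share; inactive = meets neither condition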
Numbers stand for hits; . = inactive; ? = inconclusive; / = not tested or not shown.

SMILES	GASC1 inh	T cruzi growth-1	IDH1 mut inh	T cruzi growth-2	T cruzi growth-3	3T3 cytotox	NIH3T3 tox 2
C[C@H](CO)N1C[C@H](C)[C@H](CN(C)Cc2ccc(-c3ccccc3)cc2)Oc2ccc(NC(=O)NC3CCCCC3)cc2C1=O	.	111.0	.	104.2	.	.	47.0
C[C@H]1CN([C@@H](C)CO)S(=O)(=O)c2ccc(-c3cncnc3)cc2O[C@H]1CN(C)Cc1cccnc1	.	.	/	/	/	/	/
COc1ccc(C#Cc2ccc3c(c2)O[C@H](CN(C)C(=O)Nc2cccc(OC)c2)[C@H](C)CN([C@@H](C)CO)S3(=O)=O)cc1	.	116	/	111	104	.	.
COC(=O)COc1ccc2c(=O)c(Oc3cnn(-c4ccccc4)c3)c(C(F)(F)F)oc2c1C	/	/	.	/	/	/	/
C[C@H]1CN([C@@H](C)CO)C(=O)c2cc(C#CCc3ccccc3)cnc2O[C@@H]1CN(C)Cc1cccc(F)c1	.	?	.	.	.	.	103.5
N#CCCn1cc(CO)c(-c2ccc(Cl)cc2)n1	/	/	.	/	/	/	/
COc1ccc(-c2nc3ccccc3s2)cc1NC(=O)COc1cc(C)ccc1C(C)C	/	/	.	/	/	/	/
COc1ccccc1S(=O)(=O)N(C)C[C@H]1Oc2cc(Br)ccc2S(=O)(=O)N([C@H](C)CO)C[C@H]1C	.	/	/	/	/	/	/
CCN(CC(=O)Nc1ccc(Cl)cc1C)S(=O)(=O)c1ccc(C)cc1	/	/	.	/	/	/	/
COc1ccc(C#Cc2cnc3c(c2)C(=O)N([C@H](C)CO)C[C@H](C)[C@H](CN(C)C)O3)cc1	.	101	.	.	.	.	65
CCC1(C)Cc2c(sc3nnn(CC(=O)Nc4ccc(OC)cc4OC)c(=O)c23)CO1 (stereo not given)	/	/	.	/	/	/	/
CN(C)C(=O)c1ccc(-c2ccc3c(c2)[C@@H]2[C@@H](CCN2C(=O)C2CCCC2)[C@H](CO)N3C)cc1	.	/	/	/	/	/	/
C[C@H](CO)N1C[C@H](C)[C@H](CN(C)CC2CCCCC2)Oc2ccc(NC(=O)Cc3ccccc3)cc2C1=O	.	.	/	/	/	/	/
C[C@@H]1CN([C@@H](C)CO)S(=O)(=O)c2ccc(-c3ccncc3)cc2O[C@@H]1CN(C)C(=O)c1cccc(F)c1	.	.	.	/	/	/	/
Cc1ccccc1-c1nnc(SCC(=O)Nc2ccc(F)c(F)c2)n1C	/	/	.	/	/	/	/
C[C@@H]1CN([C@@H](C)CO)C(=O)c2cc(NC(=O)Nc3cccc4ccccc34)ccc2O[C@H]1CN(C)Cc1ccc(-c2ccccc2)cc1	.	.	/	/	/	/	/
C[C@@H]1CCCCO[C@@H](CN(C)CC2CCCCC2)[C@@H](C)CN([C@@H](C)CO)C(=O)c2cc(NC(=O)Nc3ccc(F)cc3)ccc2O1	.	119	.	103	.	.	104
CCCC#Cc1ccc2c(c1)O[C@@H](CN(C)C(=O)NCCC)[C@H](C)CN([C@H](C)CO)S2(=O)=O	.	.	.	/	/	/	/
NC(=O)CC1C(=O)N(c2ccc(Cl)cc2)C(=S)N1Cc1cccnc1 (stereo not given)	/	/	.	/	/	/	/
COc1cccc(NC(=O)N(C)C[C@@H]2Oc3cc(C#Cc4ccncc4)ccc3S(=O)(=O)N([C@H](C)CO)C[C@@H]2C)c1	.	.	.	/	/	/	/
COC(=O)CCCCCCC(=O)N/N=C/CC1=C(C)CCCC1(C)C	/	/	.	/	/	/	/
Nc1nc(CN2CCN(C(=O)c3ccco3)CC2)nc(N2CCCc3ccccc32)n1	/	/	.	/	/	/	/
C[C@@H]1CN([C@@H](C)CO)S(=O)(=O)c2ccc(-c3ccncc3)cc2O[C@@H]1CN(C)C(=O)Nc1ccc(C(F)(F)F)cc1	.	?	.	108	.	.	67
CC(C)NC[C@H]1[C@@H](c2ccc(-c3cccc(F)c3)cc2)[C@@H](CO)N1CC1CC1	.	109.0	/	.	.	.	105.4
Cn1nnnc1SCC(=O)Nc1cc(Cl)cc(Cl)c1	/	/	.	/	/	/	/
SMILES	GASC1 inh	T cruzi growth-1	IDH1 mut inh	T cruzi growth-2	T cruzi growth-3	3T3 cytotox	NIH3T3 tox 2
C[C@H](CO)N1C[C@H](C)[C@H](CN(C)Cc2cccc(C(=O)O)c2)Oc2cc(C3=CCCCC3)ccc2S1(=O)=O	.	.	/	/	/	/	/
C[C@@H](O)C#Cc1ccc([C@@H]2[C@H]3CN(S(=O)(=O)Cc4ccccc4)CCCCN3[C@H]2CO)cc1	.	.	/	/	/	/	/
COc1ccc(OC)c(C(=O)CSc2nnc(-c3ccco3)n2C)c1	/	/	.	/	/	/	/
COC(=O)c1cc(NC(=O)CSc2nc(C)cc(C)n2)cc(C(=O)OC)c1	/	/	.	/	/	/	/
O=C(Nc1ccccc1)N1CCCCN2[C@@H](CO)[C@@H](c3ccc(C#CC4CC4)cc3)[C@@H]2C1	.	.	/	/	/	/	/
C[C@@H]1CCCCO[C@H](CN(C)Cc2ccccc2)[C@H](C)CN([C@@H](C)CO)C(=O)c2cc(NS(=O)(=O)c3ccc(Cl)cc3)ccc2O1	.	102	.	.	.	.	103
C[C@H](CO)N1C[C@H](C)[C@H](CN(C)S(=O)(=O)c2cccs2)Oc2ccc(NC(=O)Nc3ccc(C(F)(F)F)cc3)cc2C1=O	.	115	/	103	.	.	100
CCc1nc2sc3c(c2c2nnc(SCC(=O)OC)n12)CCC3	/	/	.	/	/	/	/
COc1cccc(NC(=O)N(C)C[C@H]2Oc3cc(-c4ccccc4F)ccc3S(=O)(=O)N([C@H](C)CO)C[C@@H]2C)c1	.	?	.	98	.	.	?
CCCC#Cc1ccc2c(c1)O[C@@H](CN(C)C(=O)NCCC)[C@@H](C)CN([C@@H](C)CO)S2(=O)=O	.	.	.	/	/	/	/
COc1ccc(OC(=O)N(C)C[C@@H]2OCc3cn(nn3)CCCC(=O)N([C@H](C)CO)C[C@@H]2C)cc1	.	113	.	.	.	.	.
CN(Cc1cccs1)C(=S)SCCO	/	/	.	/	/	/	/
CCN(CC(=O)Nc1ccc(OC)cc1)S(=O)(=O)c1ccc(Cl)cc1	/	/	.	/	/	/	/
C[C@H]1CN([C@@H](C)CO)C(=O)c2cc(NC(=O)Nc3ccc4c(c3)OCO4)ccc2O[C@H]1CN(C)Cc1ccc(C(=O)Nc2ccccc2N)cc1	.	97.9	/	.	.	.	.
CCOC(=O)c1ccc(NC(=O)Cn2c(C(F)(F)F)nc3ccccc32)cc1	/	/	.	/	/	/	/
COc1ccc(NC(=O)Cn2cnc3sc4c(c3c2=O)CCC(C)C4)cc1 (stereo not given)	/	/	.	/	/	/	/
O=C(NCc1c(OC(=O)c2cccc([N+](=O)[O-])c2)ccc2ccccc12)c1ccccc1	/	/	.	/	/	/	/
